According to article PMC10787258 (Current Research in Toxicology, 2023):
“Also recorded” adds a separate entry of the source.

Experiments:
[1] = Oxyfluorfen quantitation in serum and thyroid gland; format: in vivo, rat
Procedure, shortened: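 Serum came from 4-day gavage (0–500 mg/kg) and male 8-day gavage (PND27–34, 0–62.5 mg/kg); thyroids came from 8-day rats. Serum (60 µL) was spiked with d5-labelled internal standard, equilibrated 30 min at room temperature, then protein-precipitated with acetonitrile. LC/MS/MS used positive ESI in MRM mode with isotope dilution and serum-matched calibration (2.5–5000 ng/ml). LOQ 25 ng/mL serum, 2.5 ng/g thyroid; results below LOQ reported ND.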

[2] = tested on: thyroid cancer; conditions: human epidemiology, California; ref Omidakhsh et al., 2022; cited from earlier work
[3] = tested on: mouse and rabbit; conditions: mouse and rabbit studies; ref U.S. EPA, 2021; cited from earlier work
[4] = higher purity (>98 %) oxyfluorfen; ref RED 2002; 2019; cited from earlier work
[5] = tested on: juvenile male and female Sprague-Dawley rats; test: Four-day oral exposure, serum thyroid hormones; format: in vivo, rat
Procedure, shortened: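 Weanling Sprague-Dawley rats arrived PND21 and were fed AIN-93 diet (iodide 225 ng/g). Groups were weight-ranked, n = 6 per sex per dose. Daily oral gavage PND 27–30 at 0, 125, 250 or 500 mg/kg in 1 % methyl cellulose suspension, adjusted to daily body weight. Decapitation ~2 hr after 4th dose. Trunk serum total T4/T3 by RIA kits (LOD 1.24, 0.50 ng/ml). One-way ANOVA, Dunnett's; mean ± SEM.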

[6] = tested on: juvenile male Sprague-Dawley rats; test: Eight-day oral exposure, serum thyroid hormones, TSH and thyroid weight; format: in vivo, rat
[7] = tested on: deiodinase; conditions: ToxCast in vitro; ref Olker et al., 2019; cited from earlier work
[8] = tested on: hNIS-HEK293T-EPA cells; conditions: any concentration tested up to 100 μM; ref Buckalew et al., 2020; cited from earlier work
[9] = tested on: liver; conditions: 98 % pure technical grade, up to 73 mg/kg; ref U.S. EPA, 2021; cited from earlier work
[10] = Body weight, percent growth and general toxicity in 4- and 8-day studies; format: in vivo, rat
[11] = target: T1, human sodium iodide symporter (NIS) (Homo sapiens, UniProt Q92911); test: hNIS-HEK293T-EPA radioactive iodide uptake; format: cell-based
T1 sequence (Q92911 1-643): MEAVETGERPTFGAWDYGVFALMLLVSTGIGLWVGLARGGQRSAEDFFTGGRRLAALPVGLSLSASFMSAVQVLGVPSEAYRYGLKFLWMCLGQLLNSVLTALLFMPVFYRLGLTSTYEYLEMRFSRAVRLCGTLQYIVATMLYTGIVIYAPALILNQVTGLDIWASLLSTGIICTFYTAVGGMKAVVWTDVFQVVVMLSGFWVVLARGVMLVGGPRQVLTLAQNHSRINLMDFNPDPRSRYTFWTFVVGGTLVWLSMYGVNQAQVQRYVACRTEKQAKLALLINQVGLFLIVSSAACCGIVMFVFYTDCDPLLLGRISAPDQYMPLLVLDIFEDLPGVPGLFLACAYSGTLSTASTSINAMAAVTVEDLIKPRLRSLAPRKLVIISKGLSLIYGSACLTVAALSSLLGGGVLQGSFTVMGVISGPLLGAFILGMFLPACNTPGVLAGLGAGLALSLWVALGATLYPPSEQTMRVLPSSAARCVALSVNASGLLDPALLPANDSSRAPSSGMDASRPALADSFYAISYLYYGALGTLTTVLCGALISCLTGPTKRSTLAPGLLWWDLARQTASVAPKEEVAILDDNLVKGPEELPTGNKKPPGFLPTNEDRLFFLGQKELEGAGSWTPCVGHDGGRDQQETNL

[12] = cited from earlier work
[13] = tested on: FRTL-5 cells; conditions: any concentration tested up to 100 μM; ref Buckalew et al., 2020; cited from earlier work
[14] = tested on: thyroid peroxidase; conditions: ToxCast in vitro; ref Paul Friedman et al., 2016; cited from earlier work
[15] = 8 days oral, any treatment group (0.8125 to 62.5 mg/kg)

CCOc1cc(Oc2ccc(C(F)(F)F)cc2Cl)ccc1[N+](=O)[O-] [oxyfluorfen, 2-chloro-1-(3-ethoxy-4-nitrophenoxy)-4(trifluoromethyl)benzene]
Serum oxyfluorfen detection ([1]; all treated serum samples, 4- and 8-day studies): detected | Kp at 8 days ([1]; male, Sprague-Dawley, rat, thyroid gland / serum, oral, 62.5 mg/kg): 2 to 3 | Association with the occurrence of thyroid cancer [2]: increased odds ratio | Current guideline NOELs and LOELs [3]: 33 mg/kg | Acute oral, dermal, and inhalation toxicity [4]: low oral toxicity | Decrease in serum T3 ([5]; female, 4 days oral, 125 mg/kg): 18% | Decrease in serum T4 ([5]; female, 4 days oral, 125 mg/kg): ~55% | Serum T3 vs control ([5]; female, 4 days oral, 125 mg/kg): significantly suppressed | Serum T3 vs control ([5]; female, 4 days oral, 250 mg/kg): not significantly suppressed | Serum T3 vs control ([5]; female, 4 days oral, 500 mg/kg): significantly suppressed | Total serum thyroxine (T4) ([5]; male and female, 4 days, all doses (125, 250, 500 mg/kg/day)): suppressed | Decrease in serum T3 ([5]; male, 4 days oral, 125 mg/kg): 35% | Decrease in serum T4 ([5]; male, 4 days oral, 125 mg/kg): 68% | Suppression of serum T3 ([5]; male, 4 days oral, 125 to 500 mg/kg): approximately 30% | Suppression of serum T4 ([5]; male, 4 days oral, all doses (125, 250, 500 mg/kg)): 70% | LOEL for suppression of serum T4 ([6]; 8-day daily oral exposure): 3.25 mg/kg | NOEL for serum T4 ([6]; 8-day daily oral exposure): 1.625 mg/kg | LOEL for suppression of serum T3 ([6]; 8-day oral exposure): 62.5 mg/kg/day | LOEL for suppression of serum T4 ([6]; 8-day oral exposure): 3.25 mg/kg/day | Serum T3 vs control ([6]; 8 days oral, 62.5 mg/kg): significantly suppressed | Serum T3 vs control ([6]; 8 days oral, 15 and 31.25 mg/kg): non-significant decrease | Serum TSH [6, 15]: no significant differences; also recorded: No significant effects; also recorded: no significant changes | Thyroid weight [6, 15]: No changes; also recorded: no significant differences | Activity in deiodinase inhibition assay [7]: no reported thyroid activity | Cytotoxicity [8]: no observed cytotoxicity; also recorded: no confounding cytotoxicity | Liver tumor incidence [9]: has not shown liver tumor incidence | Final body weight or percent growth ([10]; 4- or 8-day treatment, any dose, male or female): did not significantly affect | Visible signs of toxicity ([10]; daily observations, all treated animals): no visible signs of toxicity | IC50 [11]: 2 µM | Tissues with the highest levels of oxyfluorfen ([12]; following acute exposure, ref U.S. EPA, 2019): lung, thyroid, liver, ovaries, kidneys, adrenals and fat | Half-life ([12]; in the rat, ref 2002 RED): approximately 30 h | Cytotoxicity [13]: no observed cytotoxicity; also recorded: no confounding cytotoxicity | Activity in thyroid peroxidase inhibition assay [14]: no reported thyroid activity
